Screening results deposited in PubChem by several laboratories.
Most compounds without a hit are left out; they make up all but 2.9% or so of the library.
SENP1 inh: inhibitors of human SENP1 SUMO protease catalytic domain; recombinant SENP1 catalytic domain, CyPet-SUMO1-YPet FRET cleavage; inhibition, % at 10 µM; actives 0.21% (n = 360,000);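 active means inhibition at least 30% at 10 µM, raw YFP signal under a set limit, fluorescence ratio 0.5 to 1.5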;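 further: 0% = enzyme with DMSO and 100% = no enzyme wells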
Target sequence (Q9P0U3 419-644 limits assumed): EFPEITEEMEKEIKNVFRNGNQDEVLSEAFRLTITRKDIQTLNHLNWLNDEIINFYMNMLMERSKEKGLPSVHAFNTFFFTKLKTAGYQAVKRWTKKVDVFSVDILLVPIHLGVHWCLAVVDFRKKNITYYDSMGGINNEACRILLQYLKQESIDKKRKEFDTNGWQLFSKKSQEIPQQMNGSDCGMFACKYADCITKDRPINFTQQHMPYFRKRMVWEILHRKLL
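Material – human SENP1 catalytic domain · Input – SENP1 enzyme, 20 pM final · Compound dosing – single concentration of 10 µM compound, 0.5% DMSO final · Timing – enzyme reaction for 50 min at room temperature, dark · Measured by – FRET fluorescence in CFP and YFP emission channels · Control set – no-enzyme wells low, DMSO-plus-enzyme wells high control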
SENP7 block: blocks the human protease SENP7; Q9BQF6; recombinant SENP7, Z-RLRGG-aminoluciferin luminescence, 40 min; inhibition, % at 5 µM; actives 1.5% (n = 330,000);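 active means inhibition above about 50% at the single test dose, limit read from the data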;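 further: plate controls were DMSO with enzyme for no effect and no enzyme buffer wells for full effect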
Target sequence (Q9BQF6 706-1050 limits assumed): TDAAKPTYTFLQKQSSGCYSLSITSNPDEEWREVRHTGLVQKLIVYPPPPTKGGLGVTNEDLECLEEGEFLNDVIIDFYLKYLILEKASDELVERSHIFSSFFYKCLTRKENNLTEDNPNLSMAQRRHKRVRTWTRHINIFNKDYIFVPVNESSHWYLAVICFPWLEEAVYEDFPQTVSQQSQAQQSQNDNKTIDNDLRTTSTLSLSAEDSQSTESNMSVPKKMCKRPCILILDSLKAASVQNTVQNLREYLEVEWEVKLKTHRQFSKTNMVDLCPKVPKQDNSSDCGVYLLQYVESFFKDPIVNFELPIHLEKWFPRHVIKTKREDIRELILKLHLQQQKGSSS
SENP8 block-1: SENP8 (human) protease inhibition; actives 0.64% (n = 360,000); recombinant SENP8, Nedd8 substrate fluorescence; inhibition, % at 20 µM; in the data active means inhibition mostly above about 40%, no sharp cut-off; inactive means mostly below about 27%
HSP90 inh: inhibitors of HSP90 luciferase refolding in rabbit reticulocyte lysate; actives 0.91% (n = 290,000); AID 1789; inhibition, % at 5.6 µM; luciferase refolding luminescence, 3 h;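 active means inhibition above the screen-wide mean plus 3 SD, computed separately per campaign, cut at about 16% in these data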;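 further: 0% = DMSO wells and 100% = 60 µM geldanamycin wells; inhibitors lower the luminescence because luciferase stays unfolded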
SENP8 block-2: SENP8 protease inhibition; purified SENP8, Z-RLRGG-aminoluciferin cleavage, luminescence; inhibition, % at 10 µM; actives 1.2% (n = 330,000); AID 2540; in the data active means inhibition above about 50%
SENP6 inh: blocks the human protease SENP6; Q9GZR1; Recombinant SENP6 catalytic domain, aminoluciferin luminescence; inhibition, % at 10 µM; actives 1.8% (n = 330,000); AID 2599;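 active means inhibition above about 50% at the single tested dose, limit read from the data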;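 further: plate controls were DMSO wells with enzyme for no effect and DMSO wells lacking enzyme for full effect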
SENP8 confirm: human SENP8 inhibition, confirmed | shares compounds with SENP7 block | Recombinant SENP8, Z-RLRGG-aminoluciferin luminescence, 60 min | inhibition, % at 12.5 µM | actives 40% (n = 6,200) | AID 488912;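 active means mean inhibition across replicates above about 50%, limit read from the data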
SENP6 confirm: confirmation of human SENP6 protease inhibitors; shares compounds with SENP7 block; recombinant SENP6, Z-RLRGG-aminoluciferin luminescence; inhibition, % at 12.5 µM; actives 58% (n = 6,200); AID 488915
SENP7 confirm: human SENP7 inhibition, confirmed | shares compounds with SENP7 block | recombinant SENP7, Z-RLRGG-aminoluciferin luminescence, 40 min | inhibition, % at 12.5 µM | actives 69% (n = 6,200)
Casp3 select: inhibits human caspase-3 in SENP selectivity test. shares compounds with SENP7 block. purified caspase-3, Z-DEVD-aminoluciferin luminescence, 60 min. inhibition, % at 12.5 µM. actives 60% (n = 6,200). AID 488918;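 active means mean inhibition above about 50%, limit read from the data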;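 further: plate controls were enzyme with DMSO for no effect and wells without caspase-3 for full effect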
Luc interf: luminescence interference (SENP counter-screen); shares compounds with SENP7 block; Pre-incubated SENP8/Z-RLRGG-aminoluciferin, luciferase luminescence interference; inhibition, % at 12.5 µM; actives 39% (n = 6,200); AID 488919;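 active means mean inhibition above about 50% when retested at one dose, limit read from the data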;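 further: plate controls were DMSO wells with completed reaction for no effect and substrate without enzyme for full effect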
* hit, by the source's call; i = inactive; . = no result given.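 How the source made its calls, unless noted: active means mean inhibition above about 50% in the one-dose retest (limit read from the data); inactive means the rest.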

SMILES	SENP1 inh	SENP7 block	SENP8 block-1	HSP90 inh	SENP8 block-2	SENP6 inh	SENP8 confirm	SENP6 confirm	SENP7 confirm	Casp3 select	Luc interf
CC(=O)c1sc(-c2ccccc2)nc1C	-0.3	1.7	15.4	-0.6	-4.1	-9.9	.	.	.	.	.
COc1cccc(NC(=O)CN(C)C(C)C(=O)N2CCCCC2)c1 (stereo not drawn)	-1.0	-1.7	-1.0	.	5.1	-6.8	.	.	.	.	.
COc1ccc(C(C#N)=Cc2cccc(OC)c2OC)cc1	-2.7	.	-441.2	.	.	.	.	.	.	.	.
Cc1ccc(NC(=O)Cn2ccnc2)cc1C	1.0	-2.5	9.9	-2.8	6.7	11.9	.	.	.	.	.
O=C1NC(Cc2ccccc2)c2nc3ccc(Br)cc3c(=O)n2-c2cc(Cl)ccc21 (stereo not drawn)	.	-4.4	.	.	3.1	1.8	.	.	.	.	.
Cc1cccc(/C(N)=N/OC(=O)Cc2ccccc2)c1	0.5	-13.2	2.2	-3.0	-12.3	7.9	.	.	.	.	.
Cc1ccc(C(=O)Nc2ccc(O)cc2C(=O)O)cc1	1.1	42.1	12.4	2.7	35.0	63.0*	61.8*	57.6*	82.9*	74.9*	64.3*
O=C(COC(=O)c1ccc(O)cc1)Nc1ccccc1[N+](=O)[O-]	1.0	7.9	22.0	0.1	37.3	56.8*	45.9	38.7	69.5*	52.3*	41.6
CC(=O)Oc1ccc(/C=C2/CCc3ccccc3C2=O)cc1	2.9	96.5*	6.5	2.5	95.3*	96.8*	96.0*	99.7*	101.7*	94.2*	98.3*
O=C(c1ccccc1)c1cccc(C(=O)c2ccccc2)c1	0.2	-3.5	7.5	.	-12.7	-1.9	.	.	.	.	.
Cc1ccc(-c2nc3ccsc3c(=O)o2)cc1	5.9	52.2*	27.2	-2.2	-12.7	55.0*	37.3	29.6	67.3*	15.7	55.9*
COc1ccc2c(c1)c(C(=O)CN1CCN(c3ccccc3)CC1)c(C)n2C	.	-0.5	.	-1.5	4.6	7.6	.	.	.	.	.
Cc1ccc(S(=O)(=O)N2CCN(C(=O)Cn3cnc4c3c(=O)n(C)c(=O)n4C)CC2)cc1C	-5.9	1.6	14.7	.	0.8	-1.9	.	.	.	.	.
Cc1nc(SCCC(=O)O)c2cc(-c3ccccc3)sc2n1	0.1	59.8*	-82.9	0.6	71.5*	71.5*	45.5	76.5*	14.5	82.2*	47.7
O=C(Nc1ccc(NC(=O)c2ccco2)nc1)c1ccccn1	1.0	50.7*	5.5	10.6	24.5	54.1*	-6.4	35.7	74.5*	80.5*	31.5
CCOC(=O)c1ccc2nc(NC(=O)c3ccco3)sc2c1	-149.2	89.8*	i	3.1	85.4*	93.3*	6.1	45.7	77.9*	51.4*	12.3
Cc1cccc(NC(=O)c2snc3c(=O)[nH]cnc23)c1	.	5.1	.	0.8	15.4	40.6	.	.	.	.	.
CC(C)(C)S(=O)(=O)N1C[C@H]2CC/C=C\C/C=C\2[C@@H]1CCO	-0.1	.	5.5	.	.	.	.	.	.	.	.
C(/C=C/c1ccccc1)=N/N1CCN(c2ccccc2)CC1	0.5	60.9*	23.5	1.1	-12.2	14.0	12.3	11.9	24.8	39.3	11.8
N#CC1=C2C=Cc3ccccc3N2CCCC1=O	-67.9	48.6	-18.1	-0.6	14.0	51.5*	36.5	36.4	76.2*	68.4*	8.6
CCCOc1ccc(C(=O)Nc2ccc3c(c2)OCCO3)cc1	-0.4	76.3*	9.1	8.6	72.9*	63.7*	21.2	48.3	93.4*	74.5*	7.5
CCN(c1ccccc1)S(=O)(=O)c1ccc(Cl)c(C(=O)NC2CCN(Cc3ccccc3)CC2)c1	-19.3	.	-104.9	.	.	.	.	.	.	.	.
Cc1occc1C(=O)Nc1ccc2c(c1)CCC2	-2.3	93.5*	4.8	-3.7	85.9*	91.3*	92.4*	91.9*	99.2*	93.7*	92.0*
O=Nc1ccc(NOC(=O)c2ccccc2)cc1	2.4	45.8	19.4	0.3	-29.4	87.5*	14.7	-11.7	103.0*	14.7	8.0
CC(=O)Oc1ccc2occ(-c3ccccc3)c2c1	-1.0	-4.4	10.4	-2.2	0.7	-6.3	.	.	.	.	.
SMILES	SENP1 inh	SENP7 block	SENP8 block-1	HSP90 inh	SENP8 block-2	SENP6 inh	SENP8 confirm	SENP6 confirm	SENP7 confirm	Casp3 select	Luc interf
CCN(CC)c1ccc(/C=C2/C(=O)N(c3ccc([N+](=O)[O-])cc3)N=C2N2CCOCC2)cc1	.	3.1	.	2.2	4.0	10.3	.	.	.	.	.
Cc1ccc(C(=O)c2c3ccc(N)cc3nn2CCC(N)=O)cc1	-12.9	21.2	-71.8	4.0	26.0	57.2*	13.6	29.0	-5.0	-0.4	-2.8
Cc1ccc2nc(-c3ccc4c(c3)NC(=O)CO4)cn2c1	-3.9	1.3	-198.7	2.3	-6.1	-13.1	.	.	.	.	.
Cc1ccc(N2C(=O)c3ccccc3C2=O)cc1	0.8	-11.3	15.5	-1.4	-2.8	2.6	.	.	.	.	.
O=C(Nc1cccc2cccnc12)c1ccc2c(c1)OCCO2	-2.6	32.1	-3.4	1.1	8.6	49.3	.	.	.	.	.
CC(C)C[C@H](NC(=O)OC(C)(C)C)C(=O)N/N=C/c1ccc2nccnc2c1	3.6	50.9*	-40.7	-6.2	8.0	-11.7	-7.7	-2.6	4.7	0.5	-1.6
CCOc1ccc(/C=C\C(C)=N\O)cc1	1.3	-2.9	9.1	0.2	84.3*	90.9*	89.6*	89.8*	99.9*	93.3*	89.8*
O=C(NCCc1ccc(O)cc1)c1[nH]c(C(F)(F)F)nc1-c1ccccc1	3.8	.	18.0	.	.	.	.	.	.	.	.
Cc1cccc(C)c1NC(=O)C(C)N1CCCCC1 (stereo not drawn)	4.3	-0.6	21.2	0.3	0.0	-7.6	.	.	.	.	.
Cc1ccccc1/C=C1\CCCc2ccccc2C1=O	-0.5	97.1*	1.7	-5.4	95.0*	88.1*	95.2*	97.7*	101.7*	93.1*	93.8*
Cc1ccc(C(=O)Nc2ccc3nc(C)sc3c2)o1	-4.6	.	10.0	.	.	.	.	.	.	.	.
O=c1c2cc(Br)ccc2nc(-c2ccccc2)n1O	2.1	-2.7	-2.9	3.6	48.5	62.5*	64.8*	60.9*	84.5*	60.8*	72.2*
